Bioassay records from PubChem.
Sampled rows, rich in hits. Any-hit rate of the full collection: about 1.9%.
DDE Tn7 FP inh: inhibitors of Tn7 peptide binding to human fibrin DD(E); P02675; FP displacement of FITC-Tn7 peptide from fibrin DD(E); 0% = median of compound wells per plate; inhibition, % at 8.3 µM; 0.13% of 370,000 active;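 active = inhibition above the mean of compounds falling within the control limits plus 3 SD of them, cut at about 14% in these data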
Target sequence (P02675 whole entry, looked up): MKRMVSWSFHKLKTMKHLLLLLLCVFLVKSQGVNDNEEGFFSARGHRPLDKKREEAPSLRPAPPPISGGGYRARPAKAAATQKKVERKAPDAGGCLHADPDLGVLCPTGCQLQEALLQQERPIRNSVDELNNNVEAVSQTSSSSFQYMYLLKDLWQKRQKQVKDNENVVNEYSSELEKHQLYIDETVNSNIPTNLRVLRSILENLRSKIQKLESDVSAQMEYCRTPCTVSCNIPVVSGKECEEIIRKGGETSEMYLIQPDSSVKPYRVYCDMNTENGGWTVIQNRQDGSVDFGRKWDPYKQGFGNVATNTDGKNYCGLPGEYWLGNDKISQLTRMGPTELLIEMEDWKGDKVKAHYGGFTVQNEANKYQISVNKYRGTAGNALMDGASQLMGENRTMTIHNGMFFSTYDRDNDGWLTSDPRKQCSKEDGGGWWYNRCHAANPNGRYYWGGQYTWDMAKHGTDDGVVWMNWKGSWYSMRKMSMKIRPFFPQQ
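Assay system: Fibrin-DD(E) protein isolated from polymerized human fibrin clots; read-out basis: percent inhibition; medium: Tris/NaCl/CaCl2 buffer, pH 7.8; signal: FP measurement; incubation: 10 min plus 3 h, room temperature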
DDE Tn6 FP inh: disrupts Tn6 cyclic peptide binding to fibrin D-Dimer-E complex; AID 720509; 0.21% of 370,000 active; Fibrin DD(E) TRITC-Tn6 fluorescence polarization displacement; inhibition, % at 8.3 µM; P02675;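 active = inhibition above a per-campaign cutoff: mean of compounds within control limits plus 3 SD, cut at about 15% in these data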
LEDGF integ inh: blocks HIV-1 LEDGF/p75-dependent DNA integration | TR-FRET IN-LEDGF/p75 DNA integration, Eu/Cy5 | inhibition, % at 3.7 µM | 0.64% of 370,000 active | AID 743269;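 active = inhibition above the screen-wide mean plus 3 SD, cut at about 13% in these data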;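 note: signal is the Cy5 over europium emission ratio at 671 and 618 nm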
MBD2 DNA inh: inhibitors of human MBD2 binding to methylated oligonucleotide; 0.31% of 370,000 active; Q9UBB5; inhibition, % at 4.4 µM; AID 686964; TR-FRET; in the data active = inhibition above about 13%
UHRF1 MBD2 ctr: UHRF1 methyl-DNA binding inhibition | Q96T88 | UHRF1 binding to methylated oligo, TR-FRET | inhibition, % at 4.4 µM | 0.75% of 370,000 active; in the data active = inhibition above about 21%;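 note: UHRF1 SRA domain binding a hemimethylated CpG hairpin DNA probe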
TDP2 absorb: TDP2 (human) inhibition, absorbance primary screen; AID 720702; O95551; recombinant TDP2, T5PNP hydrolysis, p-nitrophenol absorbance 415 nm; 0.34% of 370,000 active; inhibition, % at 12.8 µM;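 active = inhibition above the mean of all tested compounds plus 3 SD, set per campaign, cut at about 25% in these data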
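test system = human TDP2 enzyme | input = TDP2 enzyme at 120 nM final | medium = 50 mM Tris-HCl pH 7.5 with Mg2+, KCl, DTT, BSA | also added = T5PNP substrate, 5 mM | times = 2 h at 37 °C | technique = epi absorbance | benchmarks = high control without enzyme, low control DMSO plus TDP2 | replication = each compound tested once, singlicate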
DDE Tn6 FP ctr: counter-screen for inhibitors of Tn6 peptide binding to fibrin DD(E) | shares compounds with DDE Tn6 FP inh | TRITC-Tn6 fluorescence polarization displacement; 0% = median of compound wells, not DMSO | inhibition, % at 8.3 µM | 2% of 680 active | AID 720621;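 active = inhibition above the mean of test compounds lying between the control limits plus 3 SD of those, cut at about 14% in these data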
Tn6 DDE conf: DD(E)-Tn6 binding inhibition, FP confirmation | inhibition, % at 8.3 µM | shares compounds with DDE Tn6 FP inh | 10% of 680 active | FP displacement of TRITC-Tn6 peptide from DD(E); 0% = per-plate median of test wells;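 active = inhibition above the mean of compounds lying within the control limits plus 3 SD, cut at about 16% in these data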
TDP2 inh conf: human TDP2 inhibition, confirmation; shares compounds with TDP2 absorb; 22% of 1,100 active; inhibition, % at 12.8 µM; recombinant human TDP2, absorbance read-out; AID 743263; in the data active = inhibition above about 25%
IN multimer act: HIV-1 integrase multimerization activation, counter-screen. shares compounds with LEDGF integ inh. TR-FRET HIV-1 integrase multimerization, biochemical. activation, % at 7.7 µM. 17% of 2,000 active. AID 1053131; in the data active = activation above about 8.9%
TR-FRET interf: counter-screen for LEDGF/p75 integration inhibitors: TR-FRET optical interference | AID 1053135 | inhibition, % at 7.7 µM | 2,000 tested, under 10 active | TR-FRET optical interference counterscreen, HIV-1 IN multimerization | shares compounds with LEDGF integ inh;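 active = inhibition above the mean over all tested compounds plus 3 SD, which no compound reached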
LEDGF integ conf: LEDGF/p75-dependent HIV-1 integration inhibition, confirmation. shares compounds with LEDGF integ inh. TR-FRET LEDGF/p75-dependent HIV-1 integration, biochemical. inhibition, % at 3.7 µM. 36% of 2,000 active; in the data active = inhibition above about 14%
Numbers stand for hits.

O=S(=O)(c1ccc(NC(=S)NCCC(c2ccccc2)c2ccccc2)cc1)N1CCOCC1 was read as DDE Tn7 FP inh inactive, DDE Tn6 FP inh 16.8, LEDGF integ inh inactive, MBD2 DNA inh inactive, UHRF1 MBD2 ctr inactive, TDP2 absorb inactive, DDE Tn6 FP ctr inactive and Tn6 DDE conf inactive.
For O=C(NCc1ccco1)C1CCCN(S(=O)(=O)c2ccccc2[N+](=O)[O-])C1 (centres undefined) the results were DDE Tn7 FP inh inactive, DDE Tn6 FP inh inactive, LEDGF integ inh inactive, MBD2 DNA inh inactive, UHRF1 MBD2 ctr inactive and TDP2 absorb inactive.
COc1ccc(NC(=O)C2CCN(S(=O)(=O)c3ccc4c(c3)NC(=O)C(C)S4)CC2)cc1 (centres undefined) was read as DDE Tn7 FP inh inactive, DDE Tn6 FP inh inactive, LEDGF integ inh inactive, MBD2 DNA inh inactive, UHRF1 MBD2 ctr inactive and TDP2 absorb inactive.
Screening CCC(CNc1cc(OC)cc2cccnc12)NC1CCCCC1 (centres undefined) returned DDE Tn7 FP inh inactive, DDE Tn6 FP inh 33, LEDGF integ inh 58, MBD2 DNA inh inactive, UHRF1 MBD2 ctr inactive, TDP2 absorb 79, DDE Tn6 FP ctr inactive, Tn6 DDE conf inactive, TDP2 inh conf 25, IN multimer act inactive, TR-FRET interf inactive and LEDGF integ conf 76.
COc1ccc(NC2CCCN(C(=O)c3ccc(CSC)o3)C2)cc1OC (centres undefined) was read as DDE Tn7 FP inh inactive, DDE Tn6 FP inh inactive, LEDGF integ inh inactive, MBD2 DNA inh inactive, UHRF1 MBD2 ctr inactive and TDP2 absorb inactive.
`CC(=O)c1cc(-c2ccc(S(C)(=O)=O)cc2)c(=O)n2c1CCC2` gave DDE Tn7 FP inh inactive, DDE Tn6 FP inh inactive, LEDGF integ inh inactive, MBD2 DNA inh inactive, UHRF1 MBD2 ctr inactive and TDP2 absorb inactive.
Screening COc1ccccc1C=NN=C(N)C(N)=NN=Cc1ccccc1OC returned DDE Tn7 FP inh inactive, DDE Tn6 FP inh inactive, LEDGF integ inh inactive, MBD2 DNA inh inactive, UHRF1 MBD2 ctr inactive and TDP2 absorb inactive.
Screening CCN(CC)c1ccc(N=C2C=CC(=O)C=C2NC(C)=O)cc1 returned DDE Tn7 FP inh inactive, DDE Tn6 FP inh 20, LEDGF integ inh 73, MBD2 DNA inh inactive, UHRF1 MBD2 ctr inactive, TDP2 absorb inactive, DDE Tn6 FP ctr inactive, Tn6 DDE conf 54, IN multimer act 36, TR-FRET interf inactive and LEDGF integ conf 35.
Screening O=C(O)c1ccccc1-c1c2cc(I)c(=O)c(I)c-2oc2c(I)c(O)c(I)cc12 returned DDE Tn7 FP inh inactive, DDE Tn6 FP inh active, LEDGF integ inh inactive, MBD2 DNA inh inactive, UHRF1 MBD2 ctr inactive, TDP2 absorb 28.4, DDE Tn6 FP ctr inactive, Tn6 DDE conf 93.2 and TDP2 inh conf 40.4.
Cc1cc2cc(CNC(=O)c3ccc(S(=O)(=O)N4CCOCC4)cc3)ccc2n1C was read as DDE Tn7 FP inh inactive, DDE Tn6 FP inh 52.9, LEDGF integ inh inactive, MBD2 DNA inh inactive, UHRF1 MBD2 ctr inactive, TDP2 absorb inactive, DDE Tn6 FP ctr inactive and Tn6 DDE conf 19.2.
Screening COc1ccc(Cl)cc1Nc1nc(NCCO)nc(N2CCCCC2)n1 returned DDE Tn7 FP inh inactive, DDE Tn6 FP inh inactive, LEDGF integ inh inactive, MBD2 DNA inh inactive, UHRF1 MBD2 ctr inactive and TDP2 absorb inactive.
For COc1cc(CCC(=O)OCC(=O)Nc2c(C)cccc2C(C)C)cc(OC)c1OC the results were DDE Tn7 FP inh inactive, DDE Tn6 FP inh 15.5, LEDGF integ inh inactive, MBD2 DNA inh inactive, UHRF1 MBD2 ctr inactive, TDP2 absorb inactive, DDE Tn6 FP ctr inactive and Tn6 DDE conf inactive.
Screening O=Cc1ccc(O)cc1O returned DDE Tn7 FP inh inactive, DDE Tn6 FP inh inactive, LEDGF integ inh inactive, MBD2 DNA inh inactive, UHRF1 MBD2 ctr inactive and TDP2 absorb inactive.
For COc1cc(NCCCC(C)N)c2ncccc2c1 (centres undefined) the results were DDE Tn7 FP inh inactive, DDE Tn6 FP inh 52, LEDGF integ inh 30, MBD2 DNA inh inactive, UHRF1 MBD2 ctr inactive, TDP2 absorb 64, DDE Tn6 FP ctr inactive, Tn6 DDE conf 20, TDP2 inh conf 27, IN multimer act inactive, TR-FRET interf inactive and LEDGF integ conf 63.
Screening Cc1cc2c(N)cccc2nn1 returned DDE Tn7 FP inh inactive, DDE Tn6 FP inh active, LEDGF integ inh 73, MBD2 DNA inh inactive, UHRF1 MBD2 ctr 45, TDP2 absorb 77, DDE Tn6 FP ctr inactive, Tn6 DDE conf 18, TDP2 inh conf 57, IN multimer act inactive, TR-FRET interf inactive and LEDGF integ conf 78.
Screening CCOc1ccccc1N(CC(=O)N1CCCC1)S(C)(=O)=O returned DDE Tn7 FP inh inactive, DDE Tn6 FP inh 15.7, LEDGF integ inh inactive, MBD2 DNA inh inactive, UHRF1 MBD2 ctr inactive, TDP2 absorb inactive, DDE Tn6 FP ctr inactive and Tn6 DDE conf inactive.
Cc1cccc(C)c1-n1nnnc1C1(C)CCC(=O)N1Cc1ccc(F)cc1 (centres undefined) was read as DDE Tn7 FP inh inactive, DDE Tn6 FP inh inactive, LEDGF integ inh inactive, MBD2 DNA inh inactive, UHRF1 MBD2 ctr inactive and TDP2 absorb inactive.
CCOC(=O)CC[C@@H]1CC[C@]2(CCCN(C(=O)c3ccco3)C2)O1 was read as DDE Tn7 FP inh inactive, DDE Tn6 FP inh inactive, LEDGF integ inh inactive, MBD2 DNA inh inactive, UHRF1 MBD2 ctr inactive and TDP2 absorb inactive.
